Experimental data gathered from unrelated publications.
Target: Mitogen-activated protein kinase kinase kinase 20 (MAP3K20, Homo sapiens, UniProt Q9NYL2)

SMILES	assay	setting	remaining binding [%]
C[C@@H](c1cccc(C#N)c1)n1cc(Cl)cc(C(N)=O)c1=N	cell-free assay, competition with immobilised ligand	1 µM	71
CN(C)c1ncc(F)c(-c2cnn3ncccc23)n1	binding	1 µM	96
Cc1c(NC(=O)c2cc(C(N)=O)nc3cc(F)ccc23)c(C(F)(F)F)nn1Cc1ccc(C#N)cc1	cell-free assay, competition with immobilised ligand	1 µM	100
C=CC(=O)N1CCC(C(=O)NCC(=O)N2CCN(c3nc(-c4cnc(N)nc4C(F)F)nc(N4CCOCC4)n3)CC2)CC1	binding, competition with immobilised ligand	1 µM	100
Cc1cnc(Nc2ccc(C(=O)N3CCC(N4CCCC4)CC3)cc2)nc1-c1cc2ccccc2s1	binding, competition with immobilised ligand	1 µM	43
O=C(NCC1CCOCC1)c1n[nH]cc1NC(=O)c1c(F)cccc1F	binding, competition with immobilised ligand	1 µM	100
C[C@@H]1CCN(c2nccc(-c3cnn4ncccc34)n2)C1	binding	1 µM	100
Nc1ncc2c(n1)-c1c([nH]c3ccc(C#CC4CC4)cc13)CCCC2	binding, competition with immobilised ligand	1 µM	93
F[C@@H]1CCN(c2nccc(-c3cnn4ncccc34)n2)C1	binding	1 µM	76
COc1ncc2cc3ccccc3nc2c1C#N	cell-free assay, competition with immobilised ligand	5 µM	80
CN(C)c1nccc(-c2cnn3ncccc23)n1	binding	1 µM	100
O=C(NCCCN1CCOCC1)c1ccc(Nc2nccc(-c3cc4ccccc4s3)n2)cc1	binding, competition with immobilised ligand	1 µM	62
O=C(NCc1ncc(C(F)(F)F)cc1Cl)c1ccc2c(c1)C1(CCS(=O)(=O)CC1)[C@H](C1CC1)N2S(=O)(=O)c1ccc(F)cc1	cell-free assay, competition with immobilised ligand	1 µM	100
N[C@H]1CCN(c2nccc(-c3cnn4ncccc34)n2)C1	binding	1 µM	99
COc1cnc(Nc2cccc(S(N)(=O)=O)c2)nc1N1CCN(c2ccccc2)CC1	binding, competition with immobilised ligand	1 µM	100
CC1CCCN1c1nccc(-c2cnn3ncccc23)n1 (stereo not shown)	binding	1 µM	100
Cc1cc(-n2nc(Cc3cc(F)cc(C(F)(F)F)c3)nc2C)ccc1C(N)=O	cell-free assay, competition with immobilised ligand	1 µM	99
COc1ccnn2ncc(-c3ccnc(N(C)C)n3)c12	binding	1 µM	100
Cc1cc(C)c(-n2ccn3nc(-c4cccnc4)cc23)cc1NC(=O)c1cc(C#N)cc(S(F)(F)(F)(F)F)c1	cell-free assay, competition with immobilised ligand	0.1 µM	97.5
CCN1CCN(Cc2ccc(C(=O)Nc3ccc(C)c(Oc4ccc5c(c4)CC(=O)N5)c3)cc2C(F)(F)F)CC1	binding, competition with immobilised ligand	1 µM	100
CN(C(=O)c1ccccc1)c1cc(N(C)c2ccc3c(c2)CCc2ccc(C(=O)NCCN4CCOCC4)cc2C3=O)ccc1F	cell-free assay, competition with immobilised ligand	1 µM	82
O=C(c1ccc(Nc2ncc(Cl)c(-c3cc4ccccc4s3)n2)cc1)N1CCC(N2CCCC2)CC1	binding, competition with immobilised ligand	1 µM	48
